Source: ChEMBL document CHEMBL2146408, “Primary amino acid derivatives: compounds with anticonvulsant and neuropathic pain protection activities” (J Med Chem, 2011)
Activity calls are given as the source filed them. The calls are words filed in the database; no cut-off is given here.

How the values were obtained:
Mus musculus [1] = assay: Antinociceptive activity in ip dosed NMRI mouse assessed as inhibition of formalin-induced neuropathic pain after 30 mins; format: functional; conditions: 0.5 h
In short: (§1)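 NMRI mice dosed ip at UCB Pharma, then tested in the formalin model of neuropathic pain. ED50 in mg/kg read 30 min after administration. Single-dose runs report the percentage protected.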

Mus musculus [2] = assay: Anticonvulsant activity in ip dosed CF1 mouse assessed as protection against 6 Hz psychomotor seizure after 30 mins; format: functional; conditions: 0.5 h
In short: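 Adult male albino CF-1 mice dosed ip (NINDS ASP). 6 Hz psychomotor seizure test at 32 mA, per Stables and Kupferberg.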

Mus musculus [3] = assay: Anticonvulsant activity in ip dosed NMRI mouse assessed as protection against 6 Hz psychomotor seizure after 30 mins; format: functional; conditions: 0.5 h; for minimal effective dose: read-out: MED
In short: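 Adult male NMRI mice dosed ip (UCB Pharma). 6 Hz psychomotor seizure model at 44 mA, per Kaminski and co-workers.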

Mus musculus [4] = assay: Anticonvulsant activity in ip dosed CF1 mouse assessed as protection against maximal electroshock-induced seizure after 30 mins; format: functional; conditions: 0.5 h
In short: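 Adult male albino CF-1 (Carworth Farms No. 1) mice dosed ip under the NINDS ASP; maximal electroshock seizure test. For compounds with sufficient activity, a dose-response curve was run at the time of peak effect (hours).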

Rattus norvegicus [5] = species: Rattus norvegicus; assay: Protective index, ratio of TD50 for Sprague-Dawley rat to ED50 for Sprague-Dawley rat by maximal electroshock seizure test; format: functional
In short: (§2)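 Protective index computed as rotorod (mice) or behavioral (rats) TD50 divided by MES ED50, both in mg/kg in the same species and route.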

Mus musculus [6] = species: Mus musculus; assay: Protective index, ratio of TD50 for CF1 mouse to ED50 for CF1 mouse by maximal electroshock seizure test; format: functional; in short: as §2
[7] = Neurotoxicity in po dosed Sprague-Dawley rat assessed as minimal motor impairment after 30 mins by rotorod test; format: toxicity, organism-based; conditions: in vivo
[8] = Neurotoxicity in ip dosed NMRI mouse assessed as minimal motor impairment after 30 mins; format: toxicity, organism-based; conditions: in vivo
In short: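 Adult male NMRI mice dosed ip at UCB Pharma. Neurological toxicity was scored on the rotorod test 30 min after dosing.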

Rattus norvegicus [9] = assay: Anticonvulsant activity in po dosed Sprague-Dawley rat assessed as protection against maximal electroshock-induced seizure after 30 mins; format: functional; conditions: 0.5 h
Mus musculus [10] = assay: Anticonvulsant activity in NMRI mouse assessed as protection against subcutaneous pentylenetetrazol-induced seizure at 30 to 300 mg/kg, ip after 0.5 to 4 hrs; format: functional, organism-based
Mus musculus [11] = assay: Anticonvulsant activity in ip dosed NMRI mouse assessed as protection against maximal electroshock-induced seizure after 30 mins; format: functional; conditions: 0.5 h; for minimal effective dose: read-out: MED
In short: (§3)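 Adult male NMRI mice dosed ip (UCB Pharma). MES test run per the Klitgaard procedure. […] Single-dose runs report the percentage of animals protected.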

Mus musculus [12] = species: Mus musculus; assay: Protective index, ratio of TD50 for NMRI mouse to ED50 for NMRI mouse formalin-induced neuropathic pain model; format: functional
Mus musculus [13] = species: Mus musculus; assay: Protective index, ratio of TD50 for NMRI mouse to ED50 for NMRI mouse by maximal electroshock seizure test; format: functional; in short: as §2
[14] = Neurotoxicity in ip dosed CF1 mouse assessed as minimal motor impairment after 30 mins; format: toxicity, organism-based; conditions: in vivo
Mus musculus [15] = assay: Antinociceptive activity in NMRI mouse assessed as inhibition of formalin-induced neuropathic pain at 74 mg/kg, ip after 30 mins; format: functional; set-up: scale not given: the % may be the effect or the level left; conditions: route intraperitoneal; in short: as §1
Mus musculus [16] = assay: Antinociceptive activity in NMRI mouse assessed as inhibition of formalin-induced neuropathic pain at 68 mg/kg, ip after 30 mins; format: functional; set-up: scale not given: the % may be the effect or the level left; conditions: route intraperitoneal; in short: as §1
Mus musculus [17] = assay: Anticonvulsant activity in NMRI mouse assessed as protection against maximal electroshock-induced seizure at 46 mg/kg, ip after 30 mins; format: functional; conditions: route intraperitoneal; in short: as §3
Mus musculus [18] = assay: Antinociceptive activity in NMRI mouse assessed as inhibition of formalin-induced neuropathic pain at 71 mg/kg, ip after 30 mins; format: functional; set-up: scale not given: the % may be the effect or the level left; conditions: route intraperitoneal; in short: as §1
Mus musculus [19] = assay: Antinociceptive activity in NMRI mouse assessed as inhibition of formalin-induced neuropathic pain at 79 mg/kg, ip after 30 mins; format: functional; set-up: scale not given: the % may be the effect or the level left; conditions: route intraperitoneal; in short: as §1
Mus musculus [20] = assay: Antinociceptive activity in NMRI mouse assessed as inhibition of formalin-induced neuropathic pain at 25 mg/kg, ip after 30 mins; format: functional, organism-based; set-up: dose 25 mg/kg; in short: as §1
Mus musculus [21] = assay: Antinociceptive activity in NMRI mouse assessed as inhibition of formalin-induced neuropathic pain at 75 mg/kg, ip after 30 mins; format: functional; set-up: scale not given: the % may be the effect or the level left; conditions: route intraperitoneal; in short: as §1
Mus musculus [22] = assay: Antinociceptive activity in NMRI mouse assessed as inhibition of formalin-induced neuropathic pain at 83 mg/kg, ip after 30 mins; format: functional; set-up: scale not given: the % may be the effect or the level left; conditions: route intraperitoneal; in short: as §1

SMILES | ED50 (Mus musculus [1]) [mg/kg] | minimal effective dose (Mus musculus [3]) [mg/kg] | TD50 at 0.5 h [7] [mg/kg] | TD50 at 0.5 h [8] [mg/kg] | Activity (Mus musculus [10]) | ED50 (Mus musculus [11]) [mg/kg] | TD50 at 0.5 h [14] [mg/kg] | ED50 (Mus musculus [3]) [mg/kg] | further results
CC[C@@H](N)C(=O)NCc1ccccc1 | 22 | 62 | > 500 | 80 | inactive | 16 | – | – | ED50 (Mus musculus [2]): 50 mg/kg; ED50 (Mus musculus [4]): 18 mg/kg; Ratio TD50/ED50 (Rattus norvegicus [5]): >45; Ratio TD50/ED50 (Mus musculus [6]): 4.4; ED50 (Rattus norvegicus [9]): 11 mg/kg
COC[C@H](N)C(=O)NCc1ccccc1 | – | – | – | – | – | – | – | – | Ratio TD50/ED50 (Mus musculus [12]): 0.5
CCC[C@@H](N)C(=O)NCc1ccccc1 | 35 | 66 | – | – | – | 21 | 57 | – | Ratio TD50/ED50 (Mus musculus [13]): 2.8; Ratio TD50/ED50 (Mus musculus [12]): 1.6
C#CCOCC(N)C(=O)NCc1ccccc1 (racemic) | 74 | 130 | – | – | – | 46 | 47 | – | Activity (Mus musculus [15]): 27%
CCCC(N)C(=O)NCc1ccccc1 (racemic) | – | 120 | – | – | – | 39 | – | – | Activity (Mus musculus [16]): 17%
CCC(C)C(N)C(=O)NCc1ccccc1 (racemic) | > 22 | – | – | – | – | – | – | > 120 | Activity (Mus musculus [17]): 100%; minimal effective dose (Mus musculus [11]): 46 mg/kg
CC(N)C(=O)NCc1ccccc1 (racemic) | – | – | > 500 | > 300 | inactive | – | – | – | ED50 (Mus musculus [4]): > 100 mg/kg; Ratio TD50/ED50 (Rattus norvegicus [5]): >36; ED50 (Rattus norvegicus [9]): 14 mg/kg
N[C@@H](CO)C(=O)NCc1ccccc1 | > 62 | – | – | – | – | – | > 110 | > 62 | –
CC(C)(C)[C@H](N)C(=O)NCc1ccccc1 | – | – | > 30 | 100 | inactive | – | – | – | ED50 (Rattus norvegicus [9]): > 30 mg/kg
NC(CO)C(=O)NCc1ccccc1 (racemic) | > 62 | – | – | – | – | > 62 | > 110 | > 62 | Ratio TD50/ED50 (Mus musculus [12]): >1.8
CCOCC(N)C(=O)NCc1ccccc1 (racemic) | 71 | – | – | – | inactive | 73 | – | 120 | Activity (Mus musculus [18]): 19%
COC[C@@H](N)C(=O)NCc1ccccc1 | – | – | – | < 30 | inactive | – | > 120 | – | Ratio TD50/ED50 (Mus musculus [12]): >1.8
N[C@@H](C(=O)NCc1ccccc1)C1CCCCC1 | – | 140 | – | – | – | 28 | – | – | Activity (Mus musculus [19]): 95%; Activity (Mus musculus [20]): inactive
C=CCOCC(N)C(=O)NCc1ccccc1 (racemic) | 75 | 130 | – | – | – | 45 | – | – | Activity (Mus musculus [21]): 12%
C[C@@H](N)C(=O)NCc1ccccc1 | – | – | > 30 | < 100 | inactive | – | – | – | Ratio TD50/ED50 (Rattus norvegicus [5]): >1.5; ED50 (Rattus norvegicus [9]): 19 mg/kg
C[C@H](N)C(=O)NCc1ccccc1 | – | – | > 80 | > 300 | inactive | – | – | – | ED50 (Rattus norvegicus [9]): > 80 mg/kg
CN(C)CC(N)C(=O)NCc1ccccc1 (racemic) | 83 | – | – | – | – | 94 | – | > 110 | Activity (Mus musculus [22]): 14%
CC(C)[C@@H](N)C(=O)NCc1ccccc1 | – | – | > 500 | – | inactive | – | – | – | Ratio TD50/ED50 (Mus musculus [6]): 4.7; Ratio TD50/ED50 (Mus musculus [12]): 2.4; minimal effective dose (Mus musculus [11]): 16 mg/kg
N[C@H](CO)C(=O)NCc1ccccc1 | > 62 | – | – | – | – | > 62 | > 110 | > 62 | –
